Experimental data of several laboratories.
Target: SRSF protein kinase 3 (SRPK3, Homo sapiens, UniProt Q9UPE1)

SMILES | observed | action | technique | tested at | endpoint | result
CN(C)C(=O)Cn1cc(-c2nc(C3(c4ccc(-c5cnc(N)nc5)cc4)CC3)no2)cn1 | cell-free assay | – | competition with immobilised ligand | 1 µM | remaining binding | 100%
CCN(CC)c1ccc(C2=NNC(=O)CC2C)cc1[N+](=O)[O-] (centres unmarked) | enzyme activity | inhibitor | – | 10 µM | remaining activity | 111%
Cc1ccc(NC(=O)c2ccc(C)c(C(F)(F)F)c2)cc1C#Cc1nn(C2CCC(O)CC2)c2ncnc(N)c12 (centres unmarked) | cell-free assay | – | – | 10 µM | remaining signal | 56%
Cn1c2c(c3ccccc31)C(C#N)C(C)(C)NC2=O (centres unmarked) | thermal stability | – | DSF | 10 µM | ΔTm | 0.2 °C
CNC(=O)c1cc(Oc2ccc(NC(=O)Nc3ccc(Cl)c(C(F)(F)F)c3)cc2)ccn1 | enzyme activity | inhibitor | – | 10 µM | inhibition | 60%
Cn1c2c(c3ccc(Cl)c(Cl)c31)C(C#N)C1(CCNCC1)NC2=O (racemic) | thermal stability | – | DSF | 10 µM | ΔTm | 1.9 °C
CCCS(=O)(=O)Nc1ccc(F)c(C(=O)c2c[nH]c3ncc(-c4ccc(Cl)cc4)cc23)c1F | enzyme activity | inhibitor | – | 1 µM | inhibition | < 10%
Cc1cc(NC(=O)c2cccc(S(F)(F)(F)(F)F)c2)cc(-n2ccn3nc(-c4cccnc4)cc23)c1 | cell-free assay | – | competition with immobilised ligand | 1 µM | remaining binding | 100%
Cc1ccc(C(=O)Nc2ccc(CN3CCN(C)CC3)c(C(F)(F)F)c2)cc1C#Cc1cnc2cccnn12 | enzyme activity | inhibitor | – | 23.5 nM | remaining activity | 96%
CCC(=O)N[C@@H]1CC[C@H](C(=O)N(C)c2ccc(-c3nc4ccccc4o3)cc2)C1 | cell-free assay | – | competition with immobilised ligand | 1 µM | remaining binding | 100%
Cn1c2c(Cl)c(Cl)ccc2c2cc(N)[nH]c(=O)c21 | thermal stability | – | DSF | 10 µM | ΔTm | 0.3 °C
CCOc1cc(-c2nncn2C)ccc1Nc1ncc2cc(C)nc(NCC(C)(C)C)c2n1 | enzyme activity | inhibitor | FRET | 1 µM | inhibition | < 15%
Cc1ccc(Nc2nccc(N(C)c3ccc4c(C)n(C)nc4c3)n2)cc1S(N)(=O)=O | enzyme activity | inhibitor | – | 10 µM | inhibition | 3%
COc1cc2ncnc(Nc3ccc(Oc4ccccc4)cc3C)c2cc1OC | enzyme activity | inhibitor | – | 1 µM | inhibition | 2%
O=C(Nc1ccc(Oc2ccc(F)cc2)cc1)N1CCc2ncccc2[C@H]1c1ccc(F)cc1 | cell-free assay | – | competition with immobilised ligand | 1 µM | remaining binding | 100%
COc1cc(Cl)c(C(=O)N[C@@H](CN[C@H]2CC[C@@H](N)CC2)Cc2ccc(C#N)cc2)cc1-c1ccc(CN[C@H](C)c2ccc(C)cc2)o1 | enzyme activity | inhibitor | – | 1 µM | remaining activity | 96%
O=c1nc(-c2ccccn2)sc2ccccc12 | binding | – | competition with immobilised ligand | 1 µM | remaining binding | 100%
CCN(CC)CCNC(=O)c1c(C)[nH]c(/C=C2\C(=O)Nc3ccc(F)cc32)c1C | enzyme activity | inhibitor | – | 0.3 µM | inhibition | -4%
CC(=O)Nc1c(C(C)=O)c(=O)n(C)c2nc(-c3ccc(Cl)cc3Cl)c(-c3ccc(Cl)cc3)cc12 | cell-free assay | – | competition with immobilised ligand | 1 µM | remaining binding | 100%
CC(C)(C)c1nc(-c2cccc(NS(=O)(=O)c3c(F)cccc3F)c2F)c(-c2ccnc(N)n2)s1 | enzyme activity | inhibitor | radiometric | 1 µM | remaining activity | 105%
